Data reported in ChEMBL document CHEMBL1799968, “Dimethyl-diphenyl-propanamide derivatives as nonsteroidal dissociated glucocorticoid receptor agonists” (J Med Chem, 2010).

Tests used:
Estrogen receptor = biological target: T1, Estrogen receptor (Homo sapiens, UniProt P03372); test: Binding affinity to ERalpha by fluorescence polarization assay
T1 sequence (P03372 whole entry): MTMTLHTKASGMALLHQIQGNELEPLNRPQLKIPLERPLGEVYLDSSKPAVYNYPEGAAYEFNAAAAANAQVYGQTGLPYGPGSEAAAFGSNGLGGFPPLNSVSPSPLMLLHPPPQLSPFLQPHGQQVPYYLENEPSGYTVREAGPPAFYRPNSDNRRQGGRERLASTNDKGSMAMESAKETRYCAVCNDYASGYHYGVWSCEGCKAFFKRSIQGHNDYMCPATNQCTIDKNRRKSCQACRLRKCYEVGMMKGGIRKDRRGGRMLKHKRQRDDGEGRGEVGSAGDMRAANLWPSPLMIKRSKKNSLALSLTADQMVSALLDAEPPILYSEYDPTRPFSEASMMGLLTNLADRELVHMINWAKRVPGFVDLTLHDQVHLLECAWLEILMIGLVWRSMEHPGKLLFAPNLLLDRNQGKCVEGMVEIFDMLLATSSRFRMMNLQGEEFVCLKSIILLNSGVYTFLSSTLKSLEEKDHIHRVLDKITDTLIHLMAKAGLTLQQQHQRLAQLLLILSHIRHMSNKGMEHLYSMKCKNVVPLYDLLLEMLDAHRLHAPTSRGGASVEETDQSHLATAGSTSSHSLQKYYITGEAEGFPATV
Method in brief: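 Fluorescence polarization competition of test compound against a fluorescently labelled ligand for binding to full-length receptor or its ligand-binding domain.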

Glucocorticoid receptor [1] = biological target: T2, Glucocorticoid receptor (Homo sapiens, UniProt P04150); test: Displacement of GS-red from GRapha by fluorescence polarization assay
T2 sequence (P04150 whole entry): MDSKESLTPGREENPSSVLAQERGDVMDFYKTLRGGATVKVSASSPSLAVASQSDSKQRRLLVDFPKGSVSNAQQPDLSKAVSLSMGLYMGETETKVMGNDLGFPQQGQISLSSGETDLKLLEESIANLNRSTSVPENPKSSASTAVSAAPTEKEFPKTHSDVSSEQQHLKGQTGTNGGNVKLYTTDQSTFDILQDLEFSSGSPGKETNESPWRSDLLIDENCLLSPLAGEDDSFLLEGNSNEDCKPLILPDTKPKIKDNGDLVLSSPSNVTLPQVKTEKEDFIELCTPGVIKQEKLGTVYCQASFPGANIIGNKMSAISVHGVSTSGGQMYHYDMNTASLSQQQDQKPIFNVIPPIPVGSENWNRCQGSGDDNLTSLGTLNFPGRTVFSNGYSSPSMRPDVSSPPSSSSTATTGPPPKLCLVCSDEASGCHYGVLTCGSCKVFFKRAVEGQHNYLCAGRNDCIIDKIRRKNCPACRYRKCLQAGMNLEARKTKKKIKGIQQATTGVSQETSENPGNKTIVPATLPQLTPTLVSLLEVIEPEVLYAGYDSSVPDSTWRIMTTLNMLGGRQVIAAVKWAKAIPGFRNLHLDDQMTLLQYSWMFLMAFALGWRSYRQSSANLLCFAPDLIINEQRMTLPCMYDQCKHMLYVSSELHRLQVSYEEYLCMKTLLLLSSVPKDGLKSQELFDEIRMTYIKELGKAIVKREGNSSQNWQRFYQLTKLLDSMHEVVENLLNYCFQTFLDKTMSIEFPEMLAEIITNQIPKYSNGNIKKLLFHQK

Glucocorticoid receptor [2] = biological target: T2, Glucocorticoid receptor; test: Transrepression activity of glucocorticoid receptor in human A549 cells expressing AP-1 assessed as inhibition of PMA-induced AP-1 activity by luciferase reporter gene assay; format: cell-based
[3] = biological target: T3, Glucocorticoid receptor (Homo sapiens) (UniProt P04150); test: Transrepression activity of glucocorticoid receptor in human A549 cells expressing AP-1 assessed as inhibition of PMA-induced AP-1 activity by luciferase reporter gene assay relative to Dexamethasone; format: cell-based
T3 sequence (whole entry): T2 sequence (P04150 whole entry)
Method in brief: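 Human A549 lung epithelial cells stably transfected with a 5×AP-1 response element luciferase reporter. AP-1 was induced with PMA (15 ng/mL), and inhibition was read as decreased luciferase.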

Glucocorticoid receptor [4] = biological target: T2, Glucocorticoid receptor; test: Transactivation activity of glucocorticoid receptor ligand binding domain expressed in human NP-1 Hela cells co-expressing GAL4 DNA binding domain by luciferase reporter gene assay; format: cell-based
Glucocorticoid receptor [5] = biological target: T2, Glucocorticoid receptor; test: Transrepression activity of glucocorticoid receptor in human A549 cells assessed as inhibition of IL1beta-stimulated NFkappaB-dependent E-selectin transcription by luciferase reporter gene assay; format: cell-based
[6] = biological target: T3, Glucocorticoid receptor (Homo sapiens); test: Transactivation activity of glucocorticoid receptor ligand binding domain expressed in human NP-1 Hela cells co-expressing GAL4 DNA binding domain by luciferase reporter gene assay relative to Dexamethasone; format: cell-based
Method in brief: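 HeLa NP-1 cells stably carrying a GAL4 DBD–human GR LBD chimera with a GAL4 luciferase reporter. Agonist activity was read as increased luciferase activity.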

Glucocorticoid receptor [7] = biological target: T2, Glucocorticoid receptor; test: Transactivation activity at glucocorticoid receptor in human 13D3/Huh7 cells assessed as induction of tyrosine aminotransferase activity after 24 hrs; format: cell-based, Huh-7
[8] = biological target: T3, Glucocorticoid receptor (Homo sapiens); test: Transactivation activity at glucocorticoid receptor in human 13D3/Huh7 cells assessed as induction of tyrosine aminotransferase activity after 24 hrs relative to Dexamethasone; format: cell-based; details: Huh-7
Method in brief: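 Human 13D3/Huh7 hepatoma cells, 20 K/well, were incubated overnight at 37 °C/5% CO2. They were then treated overnight with compounds in assay medium containing 20 μM forskolin. The reaction was stopped with KOH and A340 read. Results are % activation, with EC50 derived.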

[9] = Selectivity ratio of Ki of GRapha to Ki of androgen receptor
[10] = Selectivity ratio of Ki of GRapha to Ki of progesterone receptor

With `CC(C)(C(=O)Nc1nccs1)[C@H]1c2ccccc2Oc2cc(O)ccc21` the Ki (Estrogen receptor) was 2300 nM, the Ki (Glucocorticoid receptor [1]) was 0.3 nM and the EC50 (Glucocorticoid receptor [2]) was 17.5 nM. For the same molecule, the Efficacy [3] was 81%, the EC50 (Glucocorticoid receptor [4]) was 60.1 nM and the EC50 (Glucocorticoid receptor [5]) was 9.3 nM. For the same molecule, the Efficacy [6] was 30%, the EC50 (Glucocorticoid receptor [7]) was 27.1 nM and the Efficacy [8] was 39%. The Ratio Ki [9] was over 870 and the Ratio Ki [10] was 73.
Molecule `CC(C)(C(=O)Nc1nccs1)[C@@H](c1ccccc1)c1ccc(O)c(F)c1` has a Ki (Estrogen receptor) of over 50000 nM, a Ki (Glucocorticoid receptor [1]) of 0.7 nM and an EC50 (Glucocorticoid receptor [2]) of 15.9 nM. It also gave an Efficacy [3] of 79%, an EC50 (Glucocorticoid receptor [4]) of 119 nM and an EC50 (Glucocorticoid receptor [5]) of 8.6 nM. For the same molecule, the Efficacy [6] was 61%, the EC50 (Glucocorticoid receptor [7]) was 36.1 nM and the Efficacy [8] was 48%. For the same molecule, the Ratio Ki [9] was over 870 and the Ratio Ki [10] was 66.
Work on `CC(C)(C(=O)Nc1nncs1)[C@H]1c2ccccc2Oc2cc(O)ccc21` yielded a Ki (Estrogen receptor) of 5500 nM, a Ki (Glucocorticoid receptor [1]) of 0.8 nM and an EC50 (Glucocorticoid receptor [2]) of 7.8 nM. For the same molecule, the Efficacy [3] was 82%, the EC50 (Glucocorticoid receptor [4]) was 85.7 nM and the EC50 (Glucocorticoid receptor [5]) was 3.5 nM. It also gave an Efficacy [6] of 46%, an EC50 (Glucocorticoid receptor [7]) of 91.3 nM and an Efficacy [8] of 45%. For the same molecule, the Ratio Ki [9] was over 870 and the Ratio Ki [10] was 66.
Work on `CC(C)(C(=O)Nc1nccs1)[C@@H](c1ccccc1)c1ccc(O)cc1` yielded a Ki (Estrogen receptor) of over 100000 nM, a Ki (Glucocorticoid receptor [1]) of 1.2 nM and an EC50 (Glucocorticoid receptor [2]) of 40.9 nM. It also gave an Efficacy [3] of 63%, an EC50 (Glucocorticoid receptor [4]) of 372 nM and an EC50 (Glucocorticoid receptor [5]) of 29.5 nM. For the same molecule, the Efficacy [6] was 21%, the EC50 (Glucocorticoid receptor [7]) was 251 nM and the Efficacy [8] was 21%. The Ratio Ki [9] was over 870 and the Ratio Ki [10] was 227.
In the case of `CC(C)(C(=O)Nc1nccs1)[C@@H](c1ccccc1)c1ccc(O)c(Br)c1`, the Ki (Estrogen receptor) is reported as over 50000 nM, the Ki (Glucocorticoid receptor [1]) is reported as 0.4 nM and the EC50 (Glucocorticoid receptor [2]) is reported as 40.1 nM. The Efficacy [3] was 83%, the EC50 (Glucocorticoid receptor [4]) was 115 nM and the EC50 (Glucocorticoid receptor [5]) was 8.6 nM. The Efficacy [6] was 48%, the EC50 (Glucocorticoid receptor [7]) was 142 nM and the Efficacy [8] was 29%. It also gave a Ratio Ki [9] of over 870 and a Ratio Ki [10] of 66.
